{
  "source": "ChEMBL document CHEMBL1145100",
  "about": "“Structure-activity relationship of imidazo[1,2-a]pyridines as ligands for detecting beta-amyloid plaques in the brain” (J Med Chem, 2003)",
  "key": {"Mus musculus [1]": {"system": "Mus musculus", "assay": "Biodistribution of radioactivity in normal mice (ICR) kidney after 30 minutes of intravenous injection of [125I]-16(IMPY)", "assay_type": "ADME, organism-based", "conditions": "in vivo, 0.5 h", "outline": "(§1)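 Male ICR mice, 2-3 months old, 20-30 g, under ether anesthesia, given 0.15 mL of 0.1% bovine serum albumin solution containing the [125I] tracer into the tail vein. Killed by cardiac excision at set times after injection. Organs removed and weighed, then gamma-counted. % dose per organ computed against diluted aliquots of the injected material.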"}, "Mus musculus [2]": {"system": "Mus musculus", "assay": "Biodistribution of radioactivity in normal mice (ICR) kidney after 6 hours of intravenous injection of [125I]-16(IMPY)", "assay_type": "ADME, organism-based", "conditions": "in vivo", "outline": "as §1"}, "Mus musculus [3]": {"system": "Mus musculus", "assay": "Biodistribution of radioactivity in normal mice (ICR) liver after 1 hour of intravenous injection of [125I]-16(IMPY)", "assay_type": "ADME, organism-based", "conditions": "in vivo", "outline": "as §1"}, "Mus musculus [4]": {"system": "Mus musculus", "assay": "Biodistribution of radioactivity in normal mice (ICR) liver after 2 hours of intravenous injection of [125I]-16(IMPY)", "assay_type": "ADME, organism-based", "conditions": "in vivo", "outline": "as §1"}, "Mus musculus [5]": {"system": "Mus musculus", "assay": "Biodistribution of radioactivity in normal mice (ICR) liver after 2 minutes of intravenous injection of [125I]-16(IMPY)", "assay_type": "ADME, organism-based", "conditions": "in vivo", "outline": "as §1"}, "Mus musculus [6]": {"system": "Mus musculus", "assay": "Biodistribution of radioactivity in normal mice (ICR) liver after 24 hours of intravenous injection of [125I]-16(IMPY)", "assay_type": "ADME, organism-based", "conditions": "in vivo", "outline": "as §1"}, "Mus musculus [7]": {"system": "Mus musculus", "assay": "Biodistribution of radioactivity in normal mice (ICR) liver after 30 minutes of intravenous injection of [125I]-16(IMPY)", "assay_type": "ADME, organism-based", "conditions": "in vivo, 0.5 h", "outline": "as §1"}, "Mus musculus [8]": {"system": "Mus musculus", "assay": "Biodistribution of radioactivity in normal mice (ICR) liver after 6 hours of intravenous injection of [125I]-16(IMPY)", "assay_type": "ADME, organism-based", "conditions": "in vivo", "outline": "as §1"}, "Mus musculus [9]": {"system": "Mus musculus", "assay": "Biodistribution of radioactivity in normal mice (ICR) lung after 1 hour of intravenous injection of [125I]-16(IMPY)", "assay_type": "ADME, organism-based", "conditions": "in vivo", "outline": "as §1"}, "Mus musculus [10]": {"system": "Mus musculus", "assay": "Biodistribution of radioactivity in normal mice (ICR) lung after 2 hours of intravenous injection of [125I]-16(IMPY)", "assay_type": "ADME, organism-based", "conditions": "in vivo", "outline": "as §1"}, "Mus musculus [11]": {"system": "Mus musculus", "assay": "Biodistribution of radioactivity in normal mice (ICR) lung after 2 minutes of intravenous injection of [125I]-16(IMPY)", "assay_type": "ADME, organism-based", "conditions": "in vivo", "outline": "as §1"}, "Mus musculus [12]": {"system": "Mus musculus", "assay": "Biodistribution of radioactivity in normal mice (ICR) lung after 24 hours of intravenous injection of [125I]-16(IMPY)", "assay_type": "ADME, organism-based", "conditions": "in vivo", "outline": "as §1"}, "Mus musculus [13]": {"system": "Mus musculus", "assay": "Biodistribution of radioactivity in normal mice (ICR) lung after 30 minutes of intravenous injection of [125I]-16(IMPY)", "assay_type": "ADME, organism-based", "conditions": "in vivo, 0.5 h", "outline": "as §1"}, "Mus musculus [14]": {"system": "Mus musculus", "assay": "Biodistribution of radioactivity in normal mice (ICR) lung after 6 hours of intravenous injection of [125I]-16(IMPY)", "assay_type": "ADME, organism-based", "conditions": "in vivo", "outline": "as §1"}, "Mus musculus [15]": {"system": "Mus musculus", "assay": "Biodistribution of radioactivity in normal mice (ICR) muscle after 1 hr of intravenous injection of [125I]-16(IMPY)", "assay_type": "ADME, organism-based, Muscle tissue", "conditions": "in vivo", "outline": "as §1"}, "Mus musculus [16]": {"system": "Mus musculus", "assay": "Biodistribution of radioactivity in normal mice (ICR) muscle after 2 hours of intravenous injection of [125I]-16(IMPY)", "assay_type": "ADME, organism-based, Muscle tissue", "conditions": "in vivo", "outline": "as §1"}, "Mus musculus [17]": {"system": "Mus musculus", "assay": "Biodistribution of radioactivity in normal mice (ICR) muscle after 2 minutes of intravenous injection of [125I]-16(IMPY)", "assay_type": "ADME, organism-based, Muscle tissue", "conditions": "in vivo", "outline": "as §1"}, "Mus musculus [18]": {"system": "Mus musculus", "assay": "Biodistribution of radioactivity in normal mice (ICR) muscle after 24 hours of intravenous injection of [125I]-16(IMPY)", "assay_type": "ADME, organism-based, Muscle tissue", "conditions": "in vivo", "outline": "as §1"}, "Mus musculus [19]": {"system": "Mus musculus", "assay": "Biodistribution of radioactivity in normal mice (ICR) muscle after 30 minutes of intravenous injection of [125I]-16(IMPY)", "assay_type": "ADME, organism-based, Muscle tissue", "conditions": "in vivo, 0.5 h", "outline": "as §1"}, "Mus musculus [20]": {"system": "Mus musculus", "assay": "Biodistribution of radioactivity in normal mice (ICR) muscle after 6 hours of intravenous injection of [125I]-16(IMPY)", "assay_type": "ADME, organism-based, Muscle tissue", "conditions": "in vivo", "outline": "as §1"}, "Mus musculus [21]": {"system": "Mus musculus", "assay": "Biodistribution of radioactivity in normal mice (ICR) skin after 1 hour of intravenous injection of [125I]-16(IMPY)", "assay_type": "ADME, organism-based, Zone of skin", "conditions": "in vivo", "outline": "as §1"}, "Mus musculus [22]": {"system": "Mus musculus", "assay": "Biodistribution of radioactivity in normal mice (ICR) skin after 2 hours of intravenous injection of [125I]-16(IMPY)", "assay_type": "ADME, organism-based, Zone of skin", "conditions": "in vivo", "outline": "as §1"}, "Mus musculus [23]": {"system": "Mus musculus", "assay": "Biodistribution of radioactivity in normal mice (ICR) skin after 2 minutes of intravenous injection of [125I]-16(IMPY)", "assay_type": "ADME, organism-based, Zone of skin", "conditions": "in vivo", "outline": "as §1"}, "Mus musculus [24]": {"system": "Mus musculus", "assay": "Biodistribution of radioactivity in normal mice (ICR) skin after 24 hours of intravenous injection of [125I]-16(IMPY)", "assay_type": "ADME, organism-based, Zone of skin", "conditions": "in vivo", "outline": "as §1"}, "Mus musculus [25]": {"system": "Mus musculus", "assay": "Biodistribution of radioactivity in normal mice (ICR) skin after 30 minutes of intravenous injection of [125I]-16(IMPY)", "assay_type": "ADME, organism-based, Zone of skin", "conditions": "in vivo, 0.5 h", "outline": "as §1"}, "Mus musculus [26]": {"system": "Mus musculus", "assay": "Biodistribution of radioactivity in normal mice (ICR) skin after 6 hours of intravenous injection of [125I]-16(IMPY)", "assay_type": "ADME, organism-based, Zone of skin", "conditions": "in vivo", "outline": "as §1"}, "Mus musculus [27]": {"system": "Mus musculus", "assay": "Biodistribution of radioactivity in normal mice (ICR) spleen after 1 hour of intravenous injection of [125I]-16(IMPY)", "assay_type": "ADME, organism-based", "conditions": "in vivo", "outline": "as §1"}},
  "data": [
    {"smiles": "CN(C)c1ccc(-c2cn3cc(I)ccc3n2)cc1", "values": [
      {"measurement": "Dose/organ", "setting": "Mus musculus [1]", "value": 1.51, "unit": "%"},
      {"measurement": "Dose/organ", "setting": "Mus musculus [2]", "value": 0.25, "unit": "%"},
      {"measurement": "Dose/organ", "setting": "Mus musculus [3]", "value": 5.88, "unit": "%"},
      {"measurement": "Dose/organ", "setting": "Mus musculus [4]", "value": 2.9, "unit": "%"},
      {"measurement": "Dose/organ", "setting": "Mus musculus [5]", "value": 20.9, "unit": "%"},
      {"measurement": "Dose/organ", "setting": "Mus musculus [6]", "value": 0.61, "unit": "%"},
      {"measurement": "Dose/organ", "setting": "Mus musculus [7]", "value": 6.32, "unit": "%"},
      {"measurement": "Dose/organ", "setting": "Mus musculus [8]", "value": 1.54, "unit": "%"},
      {"measurement": "Dose/organ", "setting": "Mus musculus [9]", "value": 0.34, "unit": "%"},
      {"measurement": "Dose/organ", "setting": "Mus musculus [10]", "value": 0.2, "unit": "%"},
      {"measurement": "Dose/organ", "setting": "Mus musculus [11]", "value": 1.56, "unit": "%"},
      {"measurement": "Dose/organ", "setting": "Mus musculus [12]", "value": 0.05, "unit": "%"},
      {"measurement": "Dose/organ", "setting": "Mus musculus [13]", "value": 0.31, "unit": "%"},
      {"measurement": "Dose/organ", "setting": "Mus musculus [14]", "value": 0.12, "unit": "%"},
      {"measurement": "Dose/organ", "setting": "Mus musculus [15]", "value": 5.03, "unit": "%"},
      {"measurement": "Dose/organ", "setting": "Mus musculus [16]", "value": 2.96, "unit": "%"},
      {"measurement": "Dose/organ", "setting": "Mus musculus [17]", "value": 13.8, "unit": "%"},
      {"measurement": "Dose/organ", "setting": "Mus musculus [18]", "value": 0.27, "unit": "%"},
      {"measurement": "Dose/organ", "setting": "Mus musculus [19]", "value": 6.08, "unit": "%"},
      {"measurement": "Dose/organ", "setting": "Mus musculus [20]", "value": 1.46, "unit": "%"},
      {"measurement": "Dose/organ", "setting": "Mus musculus [21]", "value": 4.28, "unit": "%"},
      {"measurement": "Dose/organ", "setting": "Mus musculus [22]", "value": 3.14, "unit": "%"},
      {"measurement": "Dose/organ", "setting": "Mus musculus [23]", "value": 5.72, "unit": "%"},
      {"measurement": "Dose/organ", "setting": "Mus musculus [24]", "value": 0.22, "unit": "%"},
      {"measurement": "Dose/organ", "setting": "Mus musculus [25]", "value": 4.69, "unit": "%"},
      {"measurement": "Dose/organ", "setting": "Mus musculus [26]", "value": 2.19, "unit": "%"},
      {"measurement": "Dose/organ", "setting": "Mus musculus [27]", "value": 0.08, "unit": "%"}
    ]}
  ]
}
